# In the RNAGym collection of RNA variant scans (doi:10.1101/gad.245936.114):
# Fewer inactive variants are shown than the library holds.
# B1: tRNA (parent)
# chain: CUCUCGGUAGCCAAGUUGGUUUAAGGCGCAAGACUUUAAUUUAUCACUACGAAAUCUUGAGAUCGGGCGUUCGACUCGCCCCCGGGAGAUUUUUUCCUCGAGCAA
# Variants of: B1
# Assay: nonsense suppression (GFP-seq) (ratio to wild type); higher = more function; SUP4oc tRNA, yeast GFP reporter sort-seq
# Method in brief: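 Raffinose/galactose medium with 80 mg/L adenine was used to grow yeast carrying genome-integrated tRNA variants (~3% random-mutation library), RFP, and a galactose-driven GFP ochre reporter. Cells went into GFP/RFP bins, which were Illumina-sequenced, and variants with ≥100 reads and ≥30 cells were scored. Nonsense suppression (GFPSEQ) is the per-bin median GFP/RFP weighted by estimated cell share and expressed relative to the unmutated parent tRNA.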
row,Variant,nonsense suppression
1,U4A A60U,0.52
2,C5A A24U G66A,≤ 0.026
3,U4C U21C G67A,0.0868
4,U4G C5U,0.0955
5,C5A A14G,≤ 0.026
6,U4C C80U,0.651
7,C5G G25A A89G,≤ 0.026
8,C5G U16A U22C U57C C72U A87C,≤ 0.026
9,U4A A13C C83U G84C,≤ 0.026
10,C5U,0.096
11,C3U U20A G26A,≤ 0.026
12,C5A G19U U55G A60U,≤ 0.026
13,U4G C79U,0.173
14,C5G G25C G69C C80A,≤ 0.026
15,C5U A62C G65C U70G U71A,≤ 0.026
16,C3U U21C G61A,0.206
17,C5G G25C G69C,≤ 0.026
18,C5G A60C C64A,≤ 0.026
19,U4A G18A C77A,≤ 0.026
20,C3U U58C,0.202
21,U4C A9G A13G U76C,0.202
22,U4A C12U,≤ 0.026
23,C5A A60G,0.0265
24,C5A A60C,0.0331

row,Variant,nonsense suppression
1,U4G U20G,0.834
2,U4G U20A,0.0644
3,C5U A23G G26C G78A,≤ 0.026
4,U4A A54U,0.191
5,C3U C5U,0.158
6,U4C U22C G86A,1.16
7,C5G U57G U71G,≤ 0.026
8,U4C G73A,1.04
9,U4A U76A,0.0437
10,U4G A24C,0.134
11,C3U G78A,0.0608
12,C3U A60U,0.55
13,U4A A13C U70C C82U,≤ 0.026
14,U4C G26U C34G U35A C82A,≤ 0.026
15,C5G U76G,≤ 0.026
16,C3U G10C U17G U22A G25C,≤ 0.026
17,U4G A87C,0.0794
18,U4G G6U U21C U55C C79G,≤ 0.026
19,U4C G6U,0.959
20,C3U C12G,≤ 0.026
21,C3U C12U,0.039
22,U4C,0.585
23,U4A,0.693
24,U4G,1.16

row,Variant,nonsense suppression
1,U4G G61A C75A,0.558
2,C3U U8C,0.0916
3,U4G A60U,1.12
4,C5A G15A A33G,≤ 0.026
5,C5U C11A U21G A87U,≤ 0.026
6,U4C U55A G67A C79G C83G,≤ 0.026
7,U4A U57A,≤ 0.026
8,U4G A9C,0.0511
9,C5G A24U U57C G66U,≤ 0.026
10,U4G A14U G26A,≤ 0.026
11,U4C U58G A74C,≤ 0.026
12,C3U G10A,0.0262
13,C5A U8C G15C A60C,≤ 0.026
14,C3U G73A,0.0656
15,U4G A60C G85A,≤ 0.026
16,C3U G78C A89U,≤ 0.026
17,U4C A9G U22G,0.202
18,C5G C12G U16C G32A,≤ 0.026
19,U4A U20C A31U U71G C80A,≤ 0.026
20,U4G C68G,0.0622
21,C3U U20G G85A,0.214
22,C5U C68U,≤ 0.026
23,U4G A13U,0.191
24,U4G G66A,0.0774

row,Variant,nonsense suppression
1,U4G C12G,0.0311
2,U4A A31U,0.0312
3,C5A C64A C77A,≤ 0.026
4,U4C G15A U21A,0.214
5,U4C A13U G78A,0.424
6,C3U C68U,0.201
7,U4G C5G U17C U63C A74U,≤ 0.026
8,C5G G6C A9C A89C,≤ 0.026
9,C5U A9G,0.0324
10,U4C U22G G26U G73C G78C,≤ 0.026
11,U4A U21G C79U,≤ 0.026
12,C5G G61A,≤ 0.026
13,U4G A89U,0.0348
14,U4G C72G,0.0909
15,U4G A33G,0.0332
16,U4A C77U,0.0506
17,C5A A30U C68A,≤ 0.026
18,U4G U17G G69A,≤ 0.026
19,U4A C5A,0.0374
20,U4C U22A G86A,0.552
21,U4A G10A U21G G28C,≤ 0.026
22,U4C C68U U76C,1.13
23,U4C A60C,1.04
24,C5G U20G C75G G88U,≤ 0.026

row,Variant,nonsense suppression
1,C5A G7U U20G A74U,≤ 0.026
2,U4C A62U,0.272
3,C5U C79U,0.0439
4,U4C G7U,0.202
5,C5A U63A G66C,≤ 0.026
6,U4G U8A,≤ 0.026
7,C3U G26C G28A,≤ 0.026
8,U4G G6A,0.0297
9,U4C A31G G65A,≤ 0.026
10,U4C A14U,0.0343
11,U4G U16C,0.882
12,C3U U8G A54U U58G C83U,≤ 0.026
13,U4A A24U,0.0458
14,U4C U16C A31U,0.97
15,U4A C83G G88C,≤ 0.026
16,U4G A74G,0.0287
17,C3U U17A,0.194
18,C5A U58A G78C,≤ 0.026
19,U4A C79U,0.0353
20,U4G C56U,0.0355
21,C5A A13C U58A C81A,≤ 0.026
22,U4C A24U,0.84
23,U4C A24G,0.31
24,U4C A24C,1.06

row,Variant,nonsense suppression
1,U4A U22G,0.155
2,C3U C72G,≤ 0.026
3,C5G U55C G69C G86U,≤ 0.026
4,U4C G25C,0.723
5,U4C G25A,0.162
6,C5A U16G G88U,≤ 0.026
7,U4C A30U,0.0792
8,U4G A31G,0.0398
9,U4G A31U,0.0387
10,U4A U63A,0.155
11,U4C U8A,0.0441
12,C5G A87U,≤ 0.026
13,U4C G61U C79G A89G,≤ 0.026
14,C5U A31G U71C,≤ 0.026
15,U4G A13G U16C,0.0797
16,U4C A31U,1.04
17,U4C A14G G61A U71A,≤ 0.026
18,C3U G66C,0.0288
19,C5A A31C,≤ 0.026
20,U4C U17G G25C G66U U70C G84U,≤ 0.026
21,U4C G78U,1.12
22,U4C G78A,0.978
23,U4C G78C,1.06
24,U4G U76A,0.109

row,Variant,nonsense suppression
1,C3U G6C A9U A13G A23G A60G G69C,≤ 0.026
2,U4G U57G A60U,≤ 0.026
3,U4A G85A,0.0324
4,U4A U20A,0.072
5,U4C A33G,0.0434
6,C5G C12G,0.174
7,U4G A54U,0.469
8,U4C C12G C64G G66C,≤ 0.026
9,U4G U17C,0.45
10,U4C U71C,≤ 0.026
11,C3U G61C,0.164
12,C3U G61A,0.198
13,C3U G86A,1.07
14,U4C A9G,0.391
15,U4C A9U,1.07
16,U4C A9C,1.02
17,U4A G19U,≤ 0.026
18,C5G A13U G19U U35G A87G,≤ 0.026
19,U4C U63C G67A,≤ 0.026
20,U4C G7U U8C G69C,≤ 0.026
21,C5G A74G,≤ 0.026
22,C5G C34U A74U C77A,≤ 0.026
23,C3U G10C A23U C83G G85A A89U,≤ 0.026
